ChEMBL document CHEMBL4715736, “Identification of anticancer agents based on the thieno[2,3-b]pyridine and 1H-pyrazole molecular scaffolds” (2016)

How the values were obtained:
Type in all cases: functional
786-0 = experiment: Growth inhibition of human 786-0 cells assessed as cell growth at 1 uM incubated for 48 hrs by sulforhodamine B assay relative to control; conditions: read-out: Activity
Procedure, shortened: (§1)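 NCI Developmental Therapeutics Program NCI60 panel. Compounds that were active in the 10 µM one-dose screen went on to dose–response testing. Growth at each concentration is expressed relative to untreated control (100%). GI50 (concentration giving 50% of maximal inhibition of proliferation) and TGI (concentration giving total growth inhibition) were derived from the curves.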

OVCAR-8 [1] = experiment: Growth inhibition of human OVCAR-8 cells incubated for 48 hrs by sulforhodamine B assay
Procedure, shortened: (§2)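 NCI DTP 60-line human tumour panel. Dose-response curves were run only for ligands active in the initial 10 µM screen. GI50 (concentration giving 50% of maximal inhibition of proliferation) and TGI (concentration giving total growth inhibition) were derived from these curves.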

NCI-H522 [2] = experiment: Growth inhibition of human NCI-H522 cells incubated for 48 hrs by sulforhodamine B assay
Procedure, shortened: (§3)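 NCI60 panel at the NCI Developmental Therapeutics Program. Only compounds active in the 10 µM screen went to dose-response testing. GI50, the concentration giving 50% of maximal inhibition of proliferation, and TGI, the concentration giving total growth inhibition, were derived from the dose-response curves.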

TK-10 = experiment: Growth inhibition of human TK-10 cells assessed as cell growth at 0.01 uM incubated for 48 hrs by sulforhodamine B assay relative to control; conditions: read-out: Activity
HCT-15 = experiment: Growth inhibition of human HCT-15 cells incubated for 48 hrs by sulforhodamine B assay; procedure, shortened: as §3
SK-MEL-28 = experiment: Growth inhibition of human SK-MEL-28 cells assessed as cell growth at 100 uM incubated for 48 hrs by sulforhodamine B assay relative to control; conditions: read-out: Activity
NCI-H23 = experiment: Growth inhibition of human NCI-H23 cells assessed as cell growth at 100 uM incubated for 48 hrs by sulforhodamine B assay relative to control; conditions: read-out: Activity
KM12 = experiment: Growth inhibition of human KM12 cells assessed as cell growth at 0.1 uM incubated for 48 hrs by sulforhodamine B assay relative to control; conditions: read-out: Activity
HCC 2998 = experiment: Growth inhibition of human HCC 2998 cells incubated for 48 hrs by sulforhodamine B assay
MOLT-4 [3] = experiment: Growth inhibition of human MOLT-4 cells assessed as cell growth at 1 uM incubated for 48 hrs by sulforhodamine B assay relative to control; conditions: read-out: Activity
NCI-H522 [4] = experiment: Growth inhibition of human NCI-H522 cells assessed as cell growth at 0.01 uM incubated for 48 hrs by sulforhodamine B assay relative to control; conditions: read-out: Activity
MOLT-4 [5] = experiment: Growth inhibition of human MOLT-4 cells incubated for 48 hrs by sulforhodamine B assay; procedure, shortened: as §3
HT-29 [6] = experiment: Growth inhibition of human HT-29 cells assessed as cell growth at 1 uM incubated for 48 hrs by sulforhodamine B assay relative to control; conditions: read-out: Activity
HT-29 [7] = experiment: Growth inhibition of human HT-29 cells assessed as cell growth at 100 uM incubated for 48 hrs by sulforhodamine B assay relative to control; conditions: read-out: Activity
HOP-92 = experiment: Growth inhibition of human HOP-92 cells incubated for 48 hrs by sulforhodamine B assay; procedure, shortened: as §3
HCT-116 [8] = experiment: Growth inhibition of human HCT-116 cells assessed as cell growth at 0.01 uM incubated for 48 hrs by sulforhodamine B assay relative to control; conditions: read-out: Activity
RXF 393 = experiment: Growth inhibition of human RXF 393 cells incubated for 48 hrs by sulforhodamine B assay; procedure, shortened: as §2
UO-31 = experiment: Growth inhibition of human UO-31 cells assessed as cell growth at 1 uM incubated for 48 hrs by sulforhodamine B assay relative to control; conditions: read-out: Activity
IGROV-1 = experiment: Growth inhibition of human IGROV-1 cells assessed as cell growth at 0.01 uM incubated for 48 hrs by sulforhodamine B assay relative to control; conditions: read-out: Activity
HOP-62 = experiment: Growth inhibition of human HOP-62 cells assessed as cell growth at 1 uM incubated for 48 hrs by sulforhodamine B assay relative to control; conditions: read-out: Activity
OVCAR-8 [9] = experiment: Growth inhibition of human OVCAR-8 cells assessed as cell growth at 1 uM incubated for 48 hrs by sulforhodamine B assay relative to control; conditions: read-out: Activity
NCI-H522 [10] = experiment: Growth inhibition of human NCI-H522 cells assessed as cell growth at 1 uM incubated for 48 hrs by sulforhodamine B assay relative to control; conditions: read-out: Activity
SF-268 [11] = experiment: Growth inhibition of human SF-268 cells incubated for 48 hrs by sulforhodamine B assay; procedure, shortened: as §2
CAKI-1 [12] = experiment: Growth inhibition of human CAKI-1 cells incubated for 48 hrs by sulforhodamine B assay; procedure, shortened: as §1
MCF7 [13] = experiment: Growth inhibition of human MCF7 cells assessed as cell growth at 0.1 uM incubated for 48 hrs by sulforhodamine B assay relative to control; conditions: read-out: Activity
HCT-116 [14] = experiment: Growth inhibition of human HCT-116 cells incubated for 48 hrs by sulforhodamine B assay; procedure, shortened: as §3
SNB-19 = experiment: Growth inhibition of human SNB-19 cells assessed as cell growth at 0.01 uM incubated for 48 hrs by sulforhodamine B assay relative to control; conditions: read-out: Activity
SNB-75 = experiment: Growth inhibition of human SNB-75 cells assessed as cell growth at 0.1 uM incubated for 48 hrs by sulforhodamine B assay relative to control; conditions: read-out: Activity
MCF7 [15] = experiment: Growth inhibition of human MCF7 cells assessed as cell growth at 1 uM incubated for 48 hrs by sulforhodamine B assay relative to control; conditions: read-out: Activity
Hs-578T = experiment: Growth inhibition of human Hs-578T cells assessed as cell growth at 100 uM incubated for 48 hrs by sulforhodamine B assay relative to control; conditions: read-out: Activity
SW-620 = experiment: Growth inhibition of human SW-620 cells incubated for 48 hrs by sulforhodamine B assay; procedure, shortened: as §2
CAKI-1 [16] = experiment: Growth inhibition of human CAKI-1 cells assessed as cell growth at 0.1 uM incubated for 48 hrs by sulforhodamine B assay relative to control; conditions: read-out: Activity; procedure, shortened: as §1
SF-539 = experiment: Growth inhibition of human SF-539 cells assessed as cell growth at 100 uM incubated for 48 hrs by sulforhodamine B assay relative to control; conditions: read-out: Activity
SF-268 [17] = experiment: Growth inhibition of human SF-268 cells assessed as cell growth at 0.01 uM incubated for 48 hrs by sulforhodamine B assay relative to control; conditions: read-out: Activity
NCI/ADR-RES = experiment: Growth inhibition of human NCI/ADR-RES cells incubated for 48 hrs by sulforhodamine B assay; procedure, shortened: as §3
[18] = read-out: LC50 (the source's name)

COc1cccc(NC(=O)c2sc3nc4c(cc3c2N)CN(Cc2ccccc2)CC4)c1
growth at 1 µM (786-0): 85%
GI50 (OVCAR-8 [1]): 4.45 µM
TGI (OVCAR-8 [1]): 85.2 µM
CC50 (OVCAR-8 [1]; [18]): > 100 µM
GI50 (NCI-H522 [2]): 15.1 µM
LC50 (NCI-H522 [2]): > 100 µM
TGI (NCI-H522 [2]): > 100 µM
growth at 0.01 µM (TK-10): 104%
GI50 (HCT-15): 0.93 µM
LC50 (HCT-15): > 100 µM
TGI (HCT-15): > 100 µM
growth at 100 µM (SK-MEL-28): -30%
growth at 100 µM (NCI-H23): -19%
growth at 0.1 µM (KM12): 98%
GI50 (HCC 2998): 9.13 µM
TGI (HCC 2998): > 100 µM
CC50 (HCC 2998; [18]): > 100 µM
growth at 1 µM (MOLT-4 [3]): 78%
growth at 0.01 µM (NCI-H522 [4]): 95%
GI50 (MOLT-4 [5]): 21.9 µM
TGI (MOLT-4 [5]): > 100 µM
CC50 (MOLT-4 [5]; [18]): > 100 µM
growth at 1 µM (HT-29 [6]): 96%
growth at 100 µM (HT-29 [7]): -72%
GI50 (HOP-92): 2.21 µM
LC50 (concentration killing 50% of the starting cells) (HOP-92): > 100 µM
TGI (HOP-92): 24.1 µM
growth at 0.01 µM (HCT-116 [8]): 91%
GI50 (RXF 393): 2.71 µM
TGI (RXF 393): 12.9 µM
CC50 (RXF 393; [18]): > 100 µM
growth at 1 µM (UO-31): 77%
growth at 0.01 µM (IGROV-1): 101%
growth at 1 µM (HOP-62): 74%
growth at 1 µM (OVCAR-8 [9]): 90%
growth at 1 µM (NCI-H522 [10]): 74%
GI50 (SF-268 [11]): 3.66 µM
LC50 (concentration killing 50% of cells) (SF-268 [11]): > 100 µM
TGI (SF-268 [11]): 207 µM
GI50 (CAKI-1 [12]): 11.7 µM
TGI (CAKI-1 [12]): > 100 µM
CC50 (CAKI-1 [12]; [18]): > 100 µM
growth at 0.1 µM (MCF7 [13]): 87%
GI50 (HCT-116 [14]): 1.74 µM
LC50 (concentration killing 50% of cells) (HCT-116 [14]): > 100 µM
TGI (HCT-116 [14]): > 100 µM
growth at 0.01 µM (SNB-19): 98%
growth at 0.1 µM (SNB-75): 92%
growth at 1 µM (MCF7 [15]): 40%
growth at 100 µM (Hs-578T): -9%
GI50 (SW-620): 1.85 µM
LC50 (concentration killing 50% of cells) (SW-620): > 100 µM
TGI (SW-620): 72.2 µM
growth at 0.1 µM (CAKI-1 [16]): 91%
growth at 100 µM (SF-539): -75%
growth at 0.01 µM (SF-268 [17]): 99%
GI50 (NCI/ADR-RES): 2.4 µM
TGI (NCI/ADR-RES): 33.3 µM
CC50 (NCI/ADR-RES; [18]): > 100 µM
